pIC50: −log10 of the molar value.
Experiments:
[1] = Compound was tested for the drug concentration that inhibited cell growth by 50% compared to un treated control cultures of CA 755 cells(murine carcinoma 755 cells); assay type: functional, Mus musculus
How it was run: (§1)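 Exponentially growing cells, seeded at 1.5×10^4 cells/mL in McCoy's 5A with 10% FCS, exposed to drug over 2×10^-5 to 2×10^-12 M for 6 days at 37 °C. Cells fixed in 10% formaldehyde, stained with 0.1% crystal violet, and counted by inverted phase-contrast microscopy. IC50 taken from dose-response curves of surviving fraction versus untreated controls; mean of duplicates.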

[2] = system: CHO; test: Drug concentration that inhibit cell growth by 50% compared to un treated control cultures of CHO cells (for 6 days at 37 degree Centigrade); assay type: functional, cell-based; settings: Cricetulus griseus, 144 h; how it was run: as §1
[3] = system: CHO; test: Compound was tested for the drug concentration that inhibited cell growth by 50% compared to un treated control cultures of CHO /DOX cell line; assay type: functional, cell-based; settings: Cricetulus griseus; how it was run: as §1
[4] = species on record: Mus musculus; test: Compound was tested for the drug concentration that inhibited cell growth by 50% compared to un treated control cultures of Panc 02 cells; assay type: functional, cell-based; settings: Panc02; how it was run: as §1
[5] = Compound was tested for the drug concentration that inhibited cell growth by 50% compared to untreated control cultures of CA 755 cells(murine carcinoma 755 cells); assay type: functional; settings: Mus musculus; how it was run: as §1
[6] = species on record: Mus musculus; test: Compound was tested for the drug concentration that inhibited cell growth by 50% compared to untreated control cultures of Panc 02 cells; assay type: functional, cell-based; settings: Panc02; how it was run: as §1

`COc1cccc2c1C(=O)c1c(O)c3c(c(O)c1C2=O)CC(O)(C(=O)CO)CC3OC1CC(NCCCCCOC(C)=O)C(O)C(C)O1` (stereo not given) gave an IC50 [1] of 140 nM, a pIC50 [2] of 7.08 and a pIC50 [3] of 6.46. For the same compound, the pIC50 [4] was 7.17.

Work on `COc1cccc2c1C(=O)c1c(O)c3c(c(O)c1C2=O)CC(O)(C(=O)CO)CC3OC1CC(NCCCOCCC(OC(C)=O)OC(C)=O)C(O)C(C)O1` (stereo not given) yielded an IC50 [1] of 90 nM, a pIC50 [2] of 7.00 and a pIC50 [3] of 6.68. It also gave a pIC50 [4] of 7.10.

Compound `CCCCCNC1CC(OC2CC(O)(C(=O)CO)Cc3c(O)c4c(c(O)c32)C(=O)c2c(OC)cccc2C4=O)OC(C)C1O` (stereo not given) has an IC50 [1] of 33 nM and a pIC50 [4] of 7.00.

For `COc1cccc2c1C(=O)c1c(O)c3c(c(O)c1C2=O)CC(O)(C(=O)CO)CC3OC1CC(NCCCC(=O)O)C(O)C(C)O1` (stereo not given), the IC50 [1] was 150 nM, the pIC50 [2] was 6.69 and the pIC50 [3] was 6.02. The pIC50 [4] was 6.62.

Work on `COc1cccc2c1C(=O)c1c(O)c3c(c(O)c1C2=O)CC(O)(C(=O)CO)CC3OC1CC(NCCCCCCCC(OC(C)=O)OC(C)=O)C(O)C(C)O1` (stereo not given) yielded an IC50 [1] of 14 nM, a pIC50 [2] of 6.60 and a pIC50 [3] of 6.77. It also gave a pIC50 [4] of 6.96.

In the case of `COc1cccc2c1C(=O)c1c(O)c3c(c(O)c1C2=O)CC(O)(C(=O)CO)CC3OC1CC(NCCOCCC(OC(C)=O)OC(C)=O)C(O)C(C)O1` (stereo not given), the pIC50 [2] was 7.26, the pIC50 [3] was 7.02 and the pIC50 [4] was 7.22.

With `COc1cccc2c1C(=O)c1c(O)c3c(c(O)c1C2=O)CC(O)(C(=O)CO)CC3OC1CC(N(C)CCCCC(OC(C)=O)OC(C)=O)C(O)C(C)O1` (stereo not given) the IC50 [1] was 130 nM, the pIC50 [2] was 7.19 and the pIC50 [3] was 6.73. It also gave a pIC50 [4] of 6.85.

Work on `COc1cccc2c1C(=O)c1c(O)c3c(c(O)c1C2=O)CC(O)(C(=O)CO)CC3OC1CC(NCCCCCC(OC(C)=O)OC(C)=O)C(O)C(C)O1` (stereo not given) yielded an IC50 [1] of 3.1 nM, a pIC50 [2] of 7.59 and a pIC50 [3] of 7.89. For the same compound, the pIC50 [4] was 7.85.

`COc1cccc2c1C(=O)c1c(O)c3c(c(O)c1C2=O)CC(O)(C(=O)CO)CC3OC1CC(NCCC(C)(C)C(OC(C)=O)OC(C)=O)C(O)C(C)O1` (stereo not given) gave an IC50 [1] of 90 nM, a pIC50 [2] of 6.92 and a pIC50 [3] of 6.54. It also gave a pIC50 [4] of 7.02.

In the case of `COc1cccc2c1C(=O)c1c(O)c3c(c(O)c1C2=O)C[C@@](O)(C(=O)CO)C[C@@H]3O[C@H]1C[C@H](N)[C@H](O)[C@H](C)O1` [DOXORUBICIN], the pIC50 [5] was 7.85 and the pIC50 [6] was 7.19.

— ChEMBL document CHEMBL1131568, “Intensely potent doxorubicin analogues: structure-activity relationship” (J Med Chem, 1998)
